ChEMBL document CHEMBL1127029, “Synthesis and evaluation of 2-pyridinone derivatives as specific HIV-1 reverse transcriptase inhibitors. 3. Pyridyl and phenyl analogs of 3-aminopyridin-2(1H)-one” (J Med Chem, 1993)
Counter-ions that a name gives are not always drawn.

Each compound was assayed against Human immunodeficiency virus type 1 reverse transcriptase (Human immunodeficiency virus 1, UniProt Q72547) (assay: In vitro inhibitory concentration against HIV-1 reverse transcriptase using rC-dG template primer). Details: not given.

SMILES	IC50
CCc1cc(CNc2cc(CC)c(C)nc2O)c(O)nc1C	91 nM
CCc1cc(NCc2nc3c(cc2OC)CCCC3)c(O)nc1C	47 nM
CCc1cc(NCc2nc3c(cc2OC)CCC3)c(O)nc1C	40 nM
CCc1cc(NCc2ccccc2[N+](=O)[O-])c(=O)[nH]c1C	530 nM
CCc1cc(NCc2ccccc2COC)c(O)nc1C	35500 nM
CCc1cc(NCc2ccccc2OC)c(O)nc1C	265 nM
CCc1cc(NCc2cc3c(cc2OC)CCC3)c(=O)[nH]c1C	40 nM
CCc1cc(NCc2nc(CC)c(C)cc2OC)c(O)nc1C	70 nM
CCc1cc(NCc2ncccc2OC)c(=O)[nH]c1C	1550 nM
CCOCn1c(Sc2ccccc2)c(CC)c(=O)[nH]c1=O	32 nM
CC(C)=CCN1Cc2cccc3[nH]c(=S)n(c23)C[C@@H]1C	70 nM
CCc1cc(NCc2cnccc2OC)c(=O)[nH]c1C	10000 nM
CCc1ccc(OC)c(CNc2cc(CC)c(C)nc2O)c1	32 nM
CCc1cc(CCc2cc(CC)c(C)nc2OC)c(O)nc1C	65 nM
CCc1ccc(CNc2cc(CC)c(C)nc2O)c(OC)c1	510 nM
CCc1cc(NCc2ccccc2N)c(O)nc1C	28000 nM
CCc1cc(NCc2ccccc2C(F)(F)F)c(=O)[nH]c1C	12500 nM
CCc1ccccc1CNc1cc(CC)c(C)[nH]c1=O	6900 nM
CCc1cc(NCc2cc(C)c(C)cc2OC)c(O)nc1C	8 nM
CCc1cc(CCc2nc3ccccc3o2)c(O)nc1C	20 nM
CCc1cc(CNc2cc(CC)c(C)[nH]c2=O)c(OC)cc1C	33 nM

SMILES	IC50
CCc1cc(CCc2cc(CC)c(C)nc2O)c(O)nc1C	400 nM
CCc1cc(NCc2cc3c(nc2OC)CCCC3)c(O)nc1C	35 nM
CCc1cc(NCc2cc(C)c(C)nc2OC)c(O)nc1C	9 nM
CCc1cc(NCc2cccc(C)c2OC)c(O)nc1C	3800 nM
CCc1cc(NCc2cc3ccccc3nc2OC)c(O)nc1C	34 nM
CCc1cc(NCc2ccncc2OC)c(=O)[nH]c1C	110000 nM
CCOc1ccccc1CNc1cc(CC)c(C)nc1O	350 nM
CCc1cc(NCc2ccccc2C#N)c(=O)[nH]c1C	790 nM
CCc1cc(NCc2ccccc2O)c(=O)[nH]c1C	4600 nM
CCc1cc(NCc2cccnc2OC)c(O)nc1C	680 nM
CCc1cc(NCc2nc(C)c(C)cc2OC)c(O)nc1C	70 nM
CCc1cc(NCc2ccc(OC)cc2)c(O)nc1C	7500 nM
CCc1cc(NCc2ccccc2Cl)c(O)nc1C	1450 nM
CCc1cc(NCc2ccccc2C)c(O)nc1C	2200 nM
CCc1cc(NCc2cccc(OC)c2)c(=O)[nH]c1C	1250 nM
CCc1cc(NCc2cc(CC)c(C)nc2OC)c(O)nc1C	19 nM
CCc1cc(NCc2c(C)cccc2OC)c(=O)[nH]c1C	1300 nM
CCc1cc(NCc2ccccc2F)c(O)nc1C	1400 nM
CCc1cc(NCc2ccccc2SC)c(=O)[nH]c1C	1500 nM
CCc1cc(NCc2ccc(C)cc2OC)c(O)nc1C	32 nM
CCc1cc(NCc2cc(C)ccc2OC)c(O)nc1C	23 nM

The compounds below were run on MT4 (assay: Cell culture inhibitory concentration against spread of HIV-I infection in MT-4 cells was determined). Details: Homo sapiens, read-out: CIC95.
Format: functional
Procedure, shortened: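 Spread of HIV-1 infection in MT-4 cell culture; the read-out is HIV-1 p24 core antigen by ELISA. The value is the lowest concentration giving ≥95% inhibition of infection spread (CIC95).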

SMILES	IC95
CCc1cc(NCc2ccccc2OC)c(O)nc1C	400 nM
CCOCn1c(Sc2ccccc2)c(CC)c(=O)[nH]c1=O	100 nM
CC(C)=CCN1Cc2cccc3[nH]c(=S)n(c23)C[C@@H]1C	200 nM
CCc1cc(NCc2cc(C)c(C)cc2OC)c(O)nc1C	13 nM
CCc1cc(NCc2cc(C)c(C)nc2OC)c(O)nc1C	50 nM
CCc1cc(NCc2cccnc2OC)c(O)nc1C	800 nM
CCc1cc(NCc2nc(C)c(C)cc2OC)c(O)nc1C	100 nM
CCc1cc(NCc2cc(CC)c(C)nc2OC)c(O)nc1C	13 nM
CCNc1cccnc1N1CCN(C(=O)c2cc3cc(OC)ccc3[nH]2)CC1 [ATEVIRDINE MESYLATE]	1500 nM
CCc1cc(NCc2nc3c(Cl)ccc(Cl)c3o2)c(O)nc1C [L-697661]	50 nM
Cc1ccnc2c1NC(=O)c1cccnc1N2C1CC1 [NEVIRAPINE]	100 nM
